FXIIa inh: factor XIIa (human) inhibition; purified FXIIa, Boc-QGR-AMC fluorogenic substrate, 2 h; AID 800; P00748; inhibition, % at 5 µM; 220,000 compounds, 0.3% hits; in the data active means inhibition above about 40%;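 further: 0% = enzyme with no compound and 100% = blank without enzyme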
Thrombin inh: inhibitors of human thrombin | alpha-thrombin, Boc-VPR-AMC fluorogenic substrate cleavage | inhibition, % at 5 µM | 220,000 compounds, 0.26% hits;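 active means inhibition at or above 40%; inactive means inhibition below 40%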;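 further: 0% = enzyme with no compound and 100% = wells without enzyme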
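System: human alpha-thrombin protein; Compound dosing: one concentration per compound, 5 µM, with 0.2% DMSO; Timing: reaction at room temperature; Technique: AMC fluorescence, 355/460 nm; Controls: enzyme without compound as high, wells lacking enzyme as low.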
STAT3 activator: STAT3 signaling activation | activation (% of control), % at 5.6 µM | U3A cells, IL-6 STAT3-luciferase reporter, luminescence; 100% = signal with IL-6 EC80 alone | 190,000 compounds, 0.91% hits;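 active means activation above the screen-wide mean of compound activation plus 3 SD, cut at about 130% in these data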;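 further: 0% = background luminescence of wells with medium and substrate only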
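Material: human STAT1-deficient U3A cells with stable STAT3-luciferase reporter / Probe or stimulus: IL-6 stimulus at 33 ng/mL final / Schedule: 1 h compound pre-exposure, 6 h IL-6 stimulation, 37 °C / Technique: luminescence / Read-out basis: percent of IL-6-only median luminescence / Control set: IL-6-only high control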
AHR act: activates the human aryl hydrocarbon receptor; AID 2796; activation, % at 5 µM; 320,000 compounds, 2.5% hits; P35869; AHR-responsive luciferase reporter cells, luminescence; in the data active means activation above about 47%;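 further: 0% = vehicle wells and 100% = reference agonist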
KLK5 inh: blocks human kallikrein 5 protease activity; inhibition, % at 5 µM; Q9Y337; 210,000 compounds, 0.59% hits; recombinant hK5, fluorogenic AMC substrate cleavage;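 active means inhibition of 40% or more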;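 further: 0% = enzyme controls without compound and 100% = no-enzyme blanks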
Target sequence (Q9Y337 67-293 limits assumed): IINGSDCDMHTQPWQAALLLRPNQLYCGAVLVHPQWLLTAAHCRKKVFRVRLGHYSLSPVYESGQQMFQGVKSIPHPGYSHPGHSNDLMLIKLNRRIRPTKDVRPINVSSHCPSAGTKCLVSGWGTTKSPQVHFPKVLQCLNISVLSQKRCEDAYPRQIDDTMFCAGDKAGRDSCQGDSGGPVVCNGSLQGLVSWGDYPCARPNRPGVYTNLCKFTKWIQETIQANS
FXIa inh 1536: inhibitors of human coagulation factor XIa; purified FXIa, Boc-Glu-Ala-Arg-AMC fluorogenic substrate; 220,000 compounds, 0.14% hits; inhibition, % at 5 µM; P03951; AID 798;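 active means inhibition of at least 40%; inactive means inhibition below 40%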;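 further: fluorescence of freed AMC excited at 355 nm; 0% = enzyme without compound and 100% = no enzyme blank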
Numbers without * were called inactive; . = not tested or not shown. The list is not random: actives were taken first. Their share in the collection is about 3.5%.

SMILES	FXIIa inh	Thrombin inh	STAT3 activator	AHR act	KLK5 inh	FXIa inh 1536
O=c1[nH]c(SCc2nc3c(cnn3-c3ccccc3)c(=O)[nH]2)nc2ccccc12	-1	-3	160*	.	-7	-7
COc1ccc2nc(/N=C\N(C)C)sc2c1	17	1	110	36	-19	6
CC(OC(=O)CCCN=C1NS(=O)(=O)c2ccccc21)C(=O)c1ccccc1 (stereo unspecified)	.	.	.	59*	.	.
CCCC(=O)Nc1cnc(NC(=O)c2cccc(F)c2)cc1C	12	-1	85	9	-5	0
COC(=O)CCCCCCCCC(O)CN(C)C (stereo unspecified)	7	1	.	2	2	3
COc1cc(C(=O)N2CCC(n3cnc4cc(F)ccc43)CC2)cc(OC)c1OC	-4	2	103	-3	-6	1
O=C1c2ccccc2C(=O)N1CCCCON1C(=O)c2ccccc2C1=O	19	2	99	-5	-19	10
COc1ccc(N2C(=O)[C@@H]3[C@H](C2=O)[C@H]2c4ccccc4C=CN2[C@@H]3C(C)=O)cc1	9	-1	122	51*	-9	5
COc1ccccc1NS(=O)(=O)c1c(C)[nH]c(C)c1C(=O)N1CCCC1	.	.	.	-3	.	.
C/C(=N/O)c1cccc(N2Cc3ccccc3C2)c1	.	.	.	10	.	.
C(=C\c1ccco1)/c1ccc2ccccc2n1	-2	-10	.	15	-6	-4
CSCCC(NC(=O)c1ccc(Cl)cc1Cl)C(=O)NNC(=O)c1ccncc1 (stereo unspecified)	.	.	.	0	.	.
Cc1cc(NC(=O)c2sc(Nc3ccc(F)cc3)nc2N)no1	-1	-3	87	56*	-2	4
OC1(c2cccc(C(F)(F)F)c2)CCN(c2ncnc3c2[nH]c2ccccc23)CC1	9	0	119	54*	-14	4
Cc1ccccc1-n1c(C)nnc1SCc1nc2ccccc2s1	13	4	142*	28	-9	9
O=C(Nc1ccccc1)n1cc(-c2ccccn2)c(N2CCOCC2)n1	4	-13	133*	14	-4	-5
C=CCn1c(SCc2nc3ccccc3c(=O)[nH]2)nc2ccccc2c1=O	10	3	106	60*	-3	1
Cc1ccc(-n2c(C(C)C)nc3oc4ccccc4c(=O)c3c2=O)cc1	11	0	.	75*	3	0
CN(CC(=O)Nc1ccccc1-c1ccccc1)Cc1ccccc1Cl	11	2	102	2	0	3
CCCCN(CC)CCCNC(=O)C1CCN(c2ncnc3c2sc2cccc(F)c23)CC1	9	2	111	7	3	1
O=C(Oc1ccc2ccccc2c1)c1ccco1	29	24	101	7	17	4
COCCN(C(=O)CSc1nnc(Nc2ccccc2F)s1)c1c(N)n(Cc2ccccc2)c(=O)[nH]c1=O	22	2	109	1	-7	5
O=C(NNC(=O)c1cc2cc3ccccc3nc2s1)c1cccc(C(F)(F)F)c1	11	5	100	48*	-62	14
O=C(CSc1nc2ccccc2o1)NCc1ccc2c(c1)OCO2	14	-6	96	70*	-3	-2
CCOc1ccccc1NC(=O)CC1Nc2ccccc2NC1=O (stereo unspecified)	12	2	96	78*	-6	7
SMILES	FXIIa inh	Thrombin inh	STAT3 activator	AHR act	KLK5 inh	FXIa inh 1536
CCn1cc(C(=O)NCc2ccc(Cl)cc2)c(=O)c2cc(S(=O)(=O)N(C)C)ccc21	.	.	.	-1	.	.
COCCn1c(SCC(=O)Nc2ccc(C(N)=O)cc2)nc2c([nH]c3ccccc32)c1=O	.	.	.	52*	.	.
COc1ccc(C)cc1NC(=O)CSc1nnc(COc2ccc(Cl)cc2)n1Cc1ccco1	52*	-7	107	9	-3	15
Cc1ccccc1CN1CCN(C(=O)CC(C)C)CC1	.	.	.	0	.	.
O=C(Nc1c(C(=O)C2CC2)oc2ccccc12)c1ccc(Cl)cc1	-6	-8	112	13	-13	-3
CCOc1ccc(CCNC(=O)CCc2nnc3ccc(N4CCCCC4)nn23)cc1OCC	.	.	.	1	.	.
COCCNC(=O)CSc1nc2ccc(N3CCOCC3)cc2c(=O)n1Cc1ccc(OC)cc1	-7	3	107	13	103*	-6
O=C(Nc1cccc(F)c1)C1CCCN(c2cnccn2)C1 (stereo unspecified)	.	.	.	52*	.	.
Clc1ccc(-c2nc3ncccn3c2Nc2ccc3c(c2)OCO3)cc1	9	3	109	8	2	13
Cc1c(N=C2SCC(=O)N2/N=C/c2ccccc2)c(=O)n(-c2ccccc2)n1C	1	-8	104	0	-6	2
CC(=O)c1sc(N/N=C/c2cccc(O)c2)nc1C	10	2	.	1	1	8
COC(=O)c1sccc1NC(=O)/C=C/c1ccc(Cl)cc1	8	-1	100	54*	-11	9
O=C(Nc1cccc2nsnc12)c1ccc(-c2cccc(Cl)c2)o1	14	2	100	52*	-19	1
COc1ccc(C(=O)C(=O)c2ccc(OCCO)cc2)cc1	.	.	.	4	.	.
CCn1c2ccccc2c2cc(NC(=O)Cc3ccc(S(=O)(=O)N4CCOCC4)s3)ccc21	13	9	122	51*	17	9
NNC(=O)c1csc(-c2ccccc2)n1	2	-1	.	13	-6	-7
O=[N+]([O-])c1ccc(N2CCCC2)cc1NC1CC1	9	12	99	3	44*	9
O=C(CC1C(=O)NCCN1Cc1cccc(C(F)(F)F)c1)NC1CCCCCC1 (stereo unspecified)	.	.	.	-1	.	.
CCCCOCP(=O)(CCCC)COCCCC	10	27	100	2	9	-4
COc1ccc(NC(=O)C2CCCN(S(=O)(=O)c3cccc4cccnc34)C2)c(OC)c1 (stereo unspecified)	33	21	101	7	113*	13
CN1CCSc2ccc(C(=O)NCc3cccc(F)c3)cc21	.	.	.	67*	.	.
COc1ccc(CCN2C(=O)c3cccc4cccc(c34)C2=O)cc1OC	7	1	118	70*	14	7
COc1cccc(-c2c(C(=O)N/N=C(\C)c3cccnc3)nnn2-c2nonc2N)c1	.	.	.	62*	.	.
O=C(C(=O)N1CCCc2ccccc21)c1c[nH]c2ccccc12	19	5	131	50*	3	-5
Cc1cc(N2CCOCC2)ccc1/C=C1/SC(=O)NC1=O	10	1	138*	13	1	-2
COc1cccc(C(=O)Nc2sc3c(c2C#N)CCN(C(C)=O)C3)c1	26	4	88	-3	42*	30
COc1ccc(Cl)cc1N(C(=O)Nc1cccc(Cl)c1)C1=NCC(C)S1 (stereo unspecified)	5	-6	99	4	-26	3
O=C(N/N=C/c1ccc(-c2ccccc2[N+](=O)[O-])o1)c1cccnc1	13	9	103	55*	-15	3
